An excerpt weighted towards active compounds, which were near 4.8% of everything screened.
SF1 activator – activators of human SF-1, primary screen, cell-based, CHO-K1, Gal4-SF-1 LBD, luciferase luminescence; Steroidogenic factor 1 (Homo sapiens), Q13285; activation, % at 10 µM; CHO-K1 Gal4-SF-1 LBD luciferase reporter; % increase over DMSO SF-1-specific signal; 1.9% of 65,000 active;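 active = activation above the mean activation of all tested compounds plus 3 SD, cut at about 50% in these data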
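Material: Transient Gal4-SF-1 LBD reporter, CHO-K1 | Input: 4,000 cells/well | Dosing: One dose, 10 µM compound, 1% DMSO | Incubation: 20 h compound treatment, 37 °C | Detection: SteadyLite luciferase luminescence | Evaluation: Percent activation relative to DMSO median and mock-transfected background | Benchmarks: DMSO-treated SF-1-transfected cells as negative, DMSO-treated mock-transfected cells lacking SF-1 as background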
Pyk2 oligo antag – antagonists of Pyk2 self-association, primary screen, Q293 cells, FERM NanoBiT luminescence, HTS; Protein-tyrosine kinase 2-beta (Homo sapiens), Q14289; stronger effect = lower value; z-score (the deposit names both 25 µM and 10 µM); 0.83% of 99,000 active; AID 1347419, 2020;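 active = Z-score of -3 or lower, scaled per plate to the spread of control and sample wells; inactive = z-score above -3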;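 also: negative z-score means lost luminescence so less FERM oligomerization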
ERa SRC1 pot – enhancers of ERα–SRC-1 coactivator binding, primary screen, biochemical, TR-FRET, ERα LBD, low estradiol; Estrogen receptor (Homo sapiens), P03372; TR-FRET ERalpha-LBD/SRC-Cy5 coactivator binding, 2 h; 100 = basal binding, no effect; coactivator binding (% of control), % at 25.6 µM; 1.3% of 86,000 active; AID 639, 2007; in the data active = activity above about 200%;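 also: binding measured in presence of low estradiol as agonist stimulus; 0% = peptide alone without receptor and 100% = receptor with peptide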
ERa coact inh – ERα–SRC-1 coactivator interaction inhibitors, primary screen, biochemical, TR-FRET, ERα LBD, estradiol-bound; TR-FRET ER-alpha LBD / SRC-1 peptide; inhibition, % at 25.6 µM; 1.7% of 86,000 active; AID 629, 2007; in the data active = inhibition above about 50%;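 also: 0% = receptor plus peptide control and 100% = peptide only without receptor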
RORa activator – activators of orphan receptor RORA, primary screen, cell-based, luminescence. Nuclear receptor ROR-alpha (Homo sapiens), P35398. CHO-K1 Gal4-RORA LBD luciferase reporter; percent increase over mock-subtracted basal signal. activation, % at 10 µM. 1.5% of 65,000 active. AID 560, 2006;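 active = activation above the mean of all tested compounds plus 3 SD, cut at about 49% in these data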;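 also: 0% = DMSO-treated RORA cells and 100% = added signal equal to DMSO minus mock-transfected cells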
ERb SRC1 inh – inhibitors of ERβ-SRC1 coactivator interaction, primary screen, biochemical, TR-FRET, ERβ LBD, SRC-1 peptide; Estrogen receptor beta (Homo sapiens), Q92731; 1.3% of 86,000 active; TR-FRET ER-beta LBD / SRC1-Cy5 peptide binding; receptor agonist-loaded with 1 µM estradiol; inhibition, % at 25.6 µM; AID 633, 2007;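 active = compounds whose percent inhibition of the receptor-coactivator binding signal exceeds about 50% in the single-dose screen, limit read from the data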;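 also: 0% = receptor plus peptide wells without compound and 100% = peptide-only wells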
* marks the source's active call; other numbers are inactive results; [ ] = remark or other dose.

`C=CCOc1c(CNc2nccs2)cccc1OCC` gave SF1 activator -18, Pyk2 oligo antag -0.04, ERa SRC1 pot 95, ERa coact inh -3, RORa activator -13 and ERb SRC1 inh -4.
Screening CCCOc1ccc(-c2nc(=S)[nH][nH]2)cc1 returned Pyk2 oligo antag 0.02, ERa SRC1 pot 91, ERa coact inh 6 and ERb SRC1 inh 2.
`CN1C(=O)CC(N2CCN(c3ccccc3)CC2)C1=O` (configuration not stated) gave Pyk2 oligo antag 0.32, ERa SRC1 pot 100, ERa coact inh -5 and ERb SRC1 inh -8.
Screening CN(C)CCN1CCc2ccccc21 returned Pyk2 oligo antag -0.17, ERa SRC1 pot 48, ERa coact inh 40 and ERb SRC1 inh 55*[fluorescence artefact?].
`CNc1ccc(Br)cc(C(=O)/C=C/c2ccc3c(c2)OCO3)c1=O` gave Pyk2 oligo antag 0.98.
`Brc1ccccc1OCCCn1cnc2ccccc21` gave Pyk2 oligo antag -3.9*, ERa SRC1 pot 88, ERa coact inh -4 and ERb SRC1 inh -9.
For COc1cc(C(=O)N2CCN(S(=O)(=O)c3ccc(F)cc3)CC2)cc(OC)c1OC the results were Pyk2 oligo antag -0.75, ERa SRC1 pot 101, ERa coact inh -5 and ERb SRC1 inh 67*[fluorescence artefact?].
Screening O=C(COC(=O)c1ccccc1NC(=O)c1ccco1)NCCC1=CCCCC1 returned SF1 activator 36, Pyk2 oligo antag -0.91, ERa SRC1 pot 112, ERa coact inh -5, RORa activator 9 and ERb SRC1 inh 98*[fluorescence artefact?].
For Cc1cc(C)cc(OCC(=O)NNC(=O)CCC(=O)NCc2ccccc2)c1 the results were Pyk2 oligo antag -0.92.
For O=C(Nc1nc(-c2ccccc2)cs1)C1CCCCN1S(=O)(=O)c1ccccc1 (configuration not stated) the results were SF1 activator 3, Pyk2 oligo antag -3.7*, ERa SRC1 pot 110, ERa coact inh -10, RORa activator -7 and ERb SRC1 inh 10.
Screening COc1cc(/C=C2/C(=N)N3C=CSC3=NC2=O)ccc1OCCCOc1c(C)cccc1C returned Pyk2 oligo antag -0.27, ERa SRC1 pot 120, ERa coact inh 90*[fluorescence artefact?] and ERb SRC1 inh 43.
`COC(=O)c1ccc(-c2nc3ccccc3o2)cc1` gave SF1 activator 46, ERa SRC1 pot 111, ERa coact inh 1, RORa activator 2 and ERb SRC1 inh 24.
Screening Nc1nonc1C(=O)NCCNS(=O)(=O)c1ccc(Br)cc1 returned Pyk2 oligo antag -0.19.
`CC1=C(C#N)C(Nc2ccc(C)cn2)(C(F)(F)F)C(=O)N1` (configuration not stated) gave Pyk2 oligo antag -1.2, ERa SRC1 pot 228*[fluorescence artefact?], ERa coact inh 5 and ERb SRC1 inh 12.
For CC1(C)CC(=O)C2=C(C1)Nc1ccccc1N=C2 the results were SF1 activator 58*, ERa SRC1 pot 98, ERa coact inh -4, RORa activator 42 and ERb SRC1 inh -11.
Screening CC(=O)Oc1ccc(-c2nc(-c3cccnc3)no2)cc1 returned SF1 activator 28, Pyk2 oligo antag -0.3, ERa SRC1 pot 124, ERa coact inh -31, RORa activator 53* and ERb SRC1 inh -12.
Screening COc1cccc(OCc2nc3ncc(Br)cc3[nH]2)c1 returned SF1 activator 76*, Pyk2 oligo antag 0.28, ERa SRC1 pot 104, ERa coact inh 4, RORa activator 60* and ERb SRC1 inh 8.
For Cc1cc([N+](=O)[O-])nn1CC(=O)NCc1ccco1 the results were Pyk2 oligo antag 0.72.
For COC(=O)c1cc(COc2ccc3c(c2)oc(=O)c2ccccc23)c(C)o1 the results were Pyk2 oligo antag 0.59, ERa SRC1 pot 230*, ERa coact inh 30 and ERb SRC1 inh 23.
Screening O=C(CCN1C(=O)c2ccccc2C1=O)Nc1ccc(-c2nc3ccccc3o2)cc1 returned SF1 activator 53*, Pyk2 oligo antag -0.11, ERa SRC1 pot 94, ERa coact inh 18, RORa activator 50* and ERb SRC1 inh 23.
COc1ccc(Br)cc1C(=O)Nc1ccccc1-c1ccccc1 was read as Pyk2 oligo antag -3.6*.
Cc1ccc(C(=O)NCCSc2ccc(Cl)cc2)cc1S(=O)(=O)Nc1ccccc1 was read as Pyk2 oligo antag -1.6.
Screening Cc1ccc(CNC(=O)c2cn(C3CCCCC3)c(=O)c3c2c2ccccc2n3C)o1 returned SF1 activator -14, Pyk2 oligo antag 0.8, ERa SRC1 pot 74, ERa coact inh 0, RORa activator -22 and ERb SRC1 inh 13.
`CC1(C)Cc2c(C#N)c(N3CCN(C(=O)c4ccccc4)CC3)nc(-c3ccco3)c2CS1` gave SF1 activator -4, Pyk2 oligo antag -0.5 and RORa activator -25.
Screening CCCC1=C(C(=O)OCC)C(c2cc(Cl)cc(OC)c2OCC(=O)OCC)NC(=O)N1 (configuration not stated) returned SF1 activator -3, Pyk2 oligo antag -3.1*, ERa SRC1 pot 106, ERa coact inh 25, RORa activator -12 and ERb SRC1 inh -6.
Screening Cc1oc2cc(O)cc(O)c2c(=O)c1-c1ccc2c(c1)OCCCO2 returned SF1 activator 50*, Pyk2 oligo antag -3.4*, ERa SRC1 pot 103, ERa coact inh 6, RORa activator 58* and ERb SRC1 inh -7.
`O=C(Nc1nc(-c2cc3ccccc3oc2=O)cs1)c1ccco1` gave SF1 activator 33, ERa SRC1 pot 280*[fluorescence artefact?], ERa coact inh 27, RORa activator -10 and ERb SRC1 inh 40.
For COc1ccc(CCC(C)Nc2ccc(F)cc2)cc1 (configuration not stated) the results were Pyk2 oligo antag 0.39.
N#C/C(=C\c1c(N2CCC(C(N)=O)CC2)nc2ccccn2c1=O)S(=O)(=O)c1ccccc1 was read as SF1 activator 5, Pyk2 oligo antag -1.2, ERa SRC1 pot 94, ERa coact inh 23, RORa activator -4 and ERb SRC1 inh 53*.
